Measurements taken from ChEMBL document CHEMBL1157848, “Derivatives of benzimidazole pharmacophore: synthesis, anticonvulsant, antidiabetic and DNA cleavage studies” (2010).
Active and inactive are the calls of the source. The calls are words filed in the database; no cut-off is given here.

Experiments:
[1] = tested on: Rattus norvegicus; assay: Antidiabetic activity in Wistar albino rat assessed as reduction of blood glucose level administered qd for 9 days measured after 90 mins last post dose by oral glucose tolerance test (RVb = 135.7 +/- 2.9 mg/dl); type: functional
[2] = tested on: Rattus norvegicus; assay: Antidiabetic activity in Wistar albino rat assessed as reduction of blood glucose level administered qd for 9 days by glucose oxidation method (RVb = […] +/- […] mg/dl); type: functional
[3] = tested on: Rattus norvegicus; assay: Antidiabetic activity in Wistar albino rat assessed as reduction of fasting blood glucose level administered qd for 9 days by oral glucose tolerance test (RVb = 83.33 +/- 1.54 mg/dl); type: functional
[4] = tested on: Nucleic Acid; assay: Induction of Escherichia coli DNA cleavage at 25 mg after 2 hrs using ethidium bromide staining by agarose gel electrophoresis methos; type: nucleic-acid assay
How it was run: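 Genomic DNA came from E. coli grown 24 h at 37 °C in nutrient broth. It was extracted by SDS/EDTA lysis, phenol then chloroform–isoamyl alcohol, and ethanol precipitation, and dissolved in TAE. Samples were incubated with the DNA 2 h at 37 °C, mixed 1:1 with bromophenol blue, and run on agarose in TAE at 50 V alongside a DNA marker. Gels were ethidium bromide stained 10–15 min and cleavage judged visually.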

[5] = tested on: Rattus norvegicus; assay: Antidiabetic activity in Wistar albino rat assessed as reduction of blood glucose level administered qd for 9 days measured after 30 mins last post dose by oral glucose tolerance test (RVb = 183.2 +/- 3.68 mg/dl); type: functional
[6] = tested on: Rattus norvegicus; assay: Anticonvulsant activity in Wistar albino rat assessed as time spent on stupor phase at 60 mg/kg by MES test (RVb = 218.33 +/- 5.80 sec); type: functional
How it was run: (§1)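 Maximal electroshock (MES) convulsion model in rats. Duration in seconds of the flexion, extensor, clonus and stupor phases was recorded, along with recovery or death. The vehicle control was 1% w/w gum acacia and phenytoin was the reference. Data are mean ± SEM, with P < 0.05 taken as significant.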

[7] = tested on: Rattus norvegicus; assay: Anticonvulsant activity in Wistar albino rat assessed as time spent on tonic extensor phase at 60 mg/kg by MES test (RVb = 11 +/- 0.57 sec); type: functional; how it was run: as §1
[8] = tested on: Rattus norvegicus; assay: Anticonvulsant activity in Wistar albino rat assessed as time spent on tonic flexion phase at 60 mg/kg by MES test (RVb = 3.12 +/- 0.31 sec); type: functional; how it was run: as §1
[9] = tested on: Rattus norvegicus; assay: Anticonvulsant activity in Wistar albino rat assessed as time spent on clonic convulsions phase at 60 mg/kg by MES test (RVb = 16.80 +/- 2.50 sec); type: functional; how it was run: as §1
[10] = tested on: Rattus norvegicus; assay: Anticonvulsant activity in Wistar albino rat assessed as time spent on tonic flexion phase at 75 mg/kg by MES test (RVb = 3.12 +/- 0.31 sec); type: functional; how it was run: as §1
[11] = tested on: Rattus norvegicus; assay: Anticonvulsant activity in Wistar albino rat assessed as time spent on clonic convulsions phase at 75 mg/kg by MES test (RVb = 16.80 +/-2.50 sec); type: functional; how it was run: as §1
[12] = tested on: Rattus norvegicus; assay: Anticonvulsant activity in Wistar albino rat assessed as time spent on stupor phase at 75 mg/kg by MES test (RVb = 218.33 +/- 5.80 sec); type: functional; how it was run: as §1
[13] = tested on: Rattus norvegicus; assay: Anticonvulsant activity in Wistar albino rat assessed as time spent on tonic extensor phase at 75 mg/kg by MES test (RVb = 11 +/- 0.57 sec); type: functional; how it was run: as §1
[14] = tested on: Rattus norvegicus; assay: Anticonvulsant activity in Wistar albino rat assessed as time spent on tonic flexion phase at 20 mg/kg by MES test (RVb = 3.12 +/- 0.31 sec); type: functional; how it was run: as §1
[15] = tested on: Rattus norvegicus; assay: Anticonvulsant activity in Wistar albino rat assessed as time spent on clonic convulsions phase at 20 mg/kg by MES test (RVb = 16.80 +/- 2.50 sec); type: functional; how it was run: as §1
[16] = tested on: Rattus norvegicus; assay: Anticonvulsant activity in Wistar albino rat assessed as time spent on stupor phase at 20 mg/kg by MES test (RVb = 218.33 +/- 5.80 sec); type: functional; how it was run: as §1
[17] = tested on: Rattus norvegicus; assay: Anticonvulsant activity in Wistar albino rat assessed as time spent on tonic extensor phase at 20 mg/kg by MES test (RVb = 11 +/- 0.57 sec); type: functional; how it was run: as §1
[18] = tested on: Rattus norvegicus; assay: Anticonvulsant activity in Wistar albino rat assessed as time spent on clonic convulsions phase at 80 mg/kg by MES test (RVb = 16.80 +/- 2.50 sec); type: functional; how it was run: as §1
[19] = tested on: Rattus norvegicus; assay: Anticonvulsant activity in Wistar albino rat assessed as time spent on stupor phase at 80 mg/kg by MES test (RVb = 218.33 +/- 5.80 sec); type: functional; how it was run: as §1
[20] = tested on: Rattus norvegicus; assay: Anticonvulsant activity in Wistar albino rat assessed as time spent on tonic extensor phase at 80 mg/kg by MES test (RVb = 11 +/- 0.57 sec); type: functional; how it was run: as §1
[21] = tested on: Rattus norvegicus; assay: Anticonvulsant activity in Wistar albino rat assessed as time spent on tonic flexion phase at 80 mg/kg by MES test (RVb = 3.12 +/- 0.31 sec); type: functional; how it was run: as §1
[22] = tested on: Rattus norvegicus; assay: Anticonvulsant activity in Wistar albino rat assessed as time spent on tonic flexion phase at 82 mg/kg by MES test (RVb = 3.12 +/- 0.31 sec); type: functional; how it was run: as §1
[23] = tested on: Rattus norvegicus; assay: Anticonvulsant activity in Wistar albino rat assessed as time spent on stupor phase at 82 mg/kg by MES test (RVb = 218.33 +/- 5.80 sec); type: functional; how it was run: as §1
[24] = tested on: Rattus norvegicus; assay: Anticonvulsant activity in Wistar albino rat assessed as time spent on tonic extensor phase at 82 mg/kg by MES test; type: functional; how it was run: as §1
[25] = tested on: Rattus norvegicus; assay: Anticonvulsant activity in Wistar albino rat assessed as time spent on clonic convulsions phase at 82 mg/kg by MES test (RVb = 16.80 +/- 2.50 sec); type: functional; how it was run: as §1
[26] = tested on: Rattus norvegicus; assay: Anticonvulsant activity in Wistar albino rat assessed as time spent on clonic convulsions phase at 70 mg/kg by MES test (RVb = 16.80 +/- 2.50 sec); type: functional; how it was run: as §1
[27] = tested on: Rattus norvegicus; assay: Anticonvulsant activity in Wistar albino rat assessed as time spent on tonic flexion phase at 70 mg/kg by MES test (RVb = 3.12 +/- 0.31 sec); type: functional; how it was run: as §1
[28] = tested on: Rattus norvegicus; assay: Anticonvulsant activity in Wistar albino rat assessed as time spent on stupor phase at 70 mg/kg by MES test (RVb = 218.33 +/- 5.80 sec); type: functional; how it was run: as §1
[29] = tested on: Rattus norvegicus; assay: Anticonvulsant activity in Wistar albino rat assessed as time spent on tonic extensor phase at 70 mg/kg by MES test (RVb = 11 +/- 0.57 sec); type: functional; how it was run: as §1
[30] = tested on: Rattus norvegicus; assay: Anticonvulsant activity in Wistar albino rat assessed as time spent on tonic extensor phase at 65 mg/kg by MES test (RVb = 11 +/- 0.57 sec); type: functional; how it was run: as §1
[31] = tested on: Rattus norvegicus; assay: Anticonvulsant activity in Wistar albino rat assessed as time spent on clonic convulsions phase at 65 mg/kg by MES test (RVb = 16.80 +/- 2.50 sec); type: functional; how it was run: as §1
[32] = tested on: Rattus norvegicus; assay: Anticonvulsant activity in Wistar albino rat assessed as time spent on tonic flexion phase at 65 mg/kg by MES test (RVb = 3.12 +/- 0.31 sec); type: functional; how it was run: as §1
[33] = tested on: Rattus norvegicus; assay: Anticonvulsant activity in Wistar albino rat assessed as time spent on stupor phase at 65 mg/kg by MES test (RVb = 218.33 +/- 5.80 sec); type: functional; how it was run: as §1
[34] = tested on: Rattus norvegicus; assay: Anticonvulsant activity in Wistar albino rat assessed as time spent on clonic convulsions phase at 85 mg/kg by MES test (RVb = 16.80 +/- 2.50 sec); type: functional; how it was run: as §1
[35] = tested on: Rattus norvegicus; assay: Anticonvulsant activity in Wistar albino rat assessed as time spent on stupor phase at 85 mg/kg by MES test (RVb = 218.33 +/- 5.80 sec); type: functional; how it was run: as §1
[36] = tested on: Rattus norvegicus; assay: Anticonvulsant activity in Wistar albino rat assessed as time spent on tonic flexion phase at 85 mg/kg by MES test (RVb = 3.12 +/- 0.31 sec); type: functional; how it was run: as §1
[37] = tested on: Rattus norvegicus; assay: Anticonvulsant activity in Wistar albino rat assessed as time spent on tonic extensor phase at 85 mg/kg by MES test (RVb = 11 +/- 0.57 sec); type: functional; how it was run: as §1

Compound: c1ccc(-c2nnc(CSc3nc4ccccc4[nH]3)o2)cc1
- Activity [1]: 107.7 mg/dL
- Activity [2]: 337.2 mg/dL
- Activity [3]: 76.33 mg/dL
- Activity [4]: inactive
- Activity [5]: 180.2 mg/dL

Compound: COc1ccc(Cl)cc1C(=O)NCCc1ccc(S(=O)(=O)NC(=O)NC2CCCCC2)cc1 [GLYBURIDE]
- Activity [1]: 105.7 mg/dL
- Activity [2]: 139.2 mg/dL
- Activity [5]: 176.8 mg/dL

Compound: Oc1cc(-c2nnc(CSc3nc4ccccc4[nH]3)o2)cc(O)c1O
- Activity [1]: 110 mg/dL
- Activity [2]: 386.4 mg/dL
- Activity [3]: 73.33 mg/dL
- Activity [5]: 174.2 mg/dL

Compound: O=C(CSc1nc2ccccc2[nH]1)NN1C(=O)CSC1c1c(O)ccc2ccccc12 (centres undefined)
- Time [6]: 172.5 s
- Time [7]: 3.98 s
- Time [8]: 3.08 s
- Time [9]: 1.8 s

Compound: Nc1ccc(C2SCC(=O)N2NC(=O)CSc2nc3ccccc3[nH]2)cc1 (centres undefined)
- Time [6]: 210.5 s
- Time [7]: 5.66 s
- Time [8]: 3.15 s
- Time [9]: 15.4 s

Compound: COc1ccc(C2SCC(=O)N2NC(=O)CSc2nc3ccccc3[nH]2)cc1 (centres undefined)
- Time [10]: 3.02 s
- Time [11]: 12.62 s
- Time [12]: 208 s
- Time [13]: 9.5 s

Compound: O=[N+]([O-])c1ccc(-c2nnc(CSc3nc4ccccc4[nH]3)o2)cc1
- Activity [1]: 110 mg/dL
- Activity [2]: 158.7 mg/dL
- Activity [3]: 78.33 mg/dL
- Activity [5]: 154.5 mg/dL

Compound: O=C1NC(=O)C(c2ccccc2)(c2ccccc2)N1 [PHENYTOIN]
- Time [14]: 2.87 s
- Time [15]: 4.9 s
- Time [16]: 158.6 s
- Time [17]: 0 s

Compound: O=C(CSc1nc2ccccc2[nH]1)NN1C(=O)CSC1c1ccccc1 (centres undefined)
- Time [18]: 1.2 s
- Time [19]: 192.5 s
- Time [20]: 9.2 s
- Time [21]: 3.2 s

Compound: COc1cccc(C2SCC(=O)N2NC(=O)CSc2nc3ccccc3[nH]2)c1O (centres undefined)
- Time [22]: 3.3 s
- Time [23]: 213.8 s
- Time [24]: 4.21 s
- Time [25]: 16.2 s

Compound: Cc1ccc(C2SCC(=O)N2NC(=O)CSc2nc3ccccc3[nH]2)cc1 (centres undefined)
- Time [26]: 14.62 s
- Time [27]: 3.12 s
- Time [28]: 207.3 s
- Time [29]: 11 s

Compound: O=[N+]([O-])c1ccc(-c2nnc(CSc3nc4ccccc4[nH]3)o2)c(Cl)c1
- Activity [1]: 121.7 mg/dL
- Activity [2]: 187.7 mg/dL
- Activity [3]: 77.17 mg/dL
- Activity [5]: 155.3 mg/dL

Compound: O=C(CSc1nc2ccccc2[nH]1)NN1C(=O)CSC1c1ccco1 (centres undefined)
- Time [30]: 5.3 s
- Time [31]: 1 s
- Time [32]: 4.2 s
- Time [33]: 208.6 s

Compound: c1cncc(-c2nnc(CSc3nc4ccccc4[nH]3)o2)c1
- Activity [1]: 122.8 mg/dL
- Activity [2]: 343.3 mg/dL
- Activity [3]: 81.34 mg/dL
- Activity [5]: 181.8 mg/dL

Compound: Clc1ccc(-c2nnc(CSc3nc4ccccc4[nH]3)o2)cc1
- Activity [1]: 120 mg/dL
- Activity [2]: 386.7 mg/dL
- Activity [3]: 74.83 mg/dL
- Activity [5]: 173.2 mg/dL

Compound: O=C(CSc1nc2ccccc2[nH]1)NN1C(=O)CSC1c1ccc(Cl)cc1 (centres undefined)
- Time [10]: 4.56 s
- Time [11]: 1.36 s
- Time [12]: 215.5 s
- Time [13]: 12.1 s

Compound: O=C(CSc1nc2ccccc2[nH]1)NN1C(=O)CSC1c1ccc(O)cc1 (centres undefined)
- Time [26]: 1.02 s
- Time [27]: 3.96 s
- Activity [4]: Active
- Time [28]: 202.1 s
- Time [29]: 3.73 s

Compound: O=C1NC(=O)C(=O)C(=O)N1 [ALLOXAN]
- Activity [2]: 339.8 mg/dL

Compound: Oc1ccc(-c2nnc(CSc3nc4ccccc4[nH]3)o2)cc1
- Activity [1]: 125 mg/dL
- Activity [2]: 166.2 mg/dL
- Activity [3]: 80.83 mg/dL
- Activity [4]: inactive
- Activity [5]: 167.5 mg/dL

Compound: O=C(CSc1nc2ccccc2[nH]1)NN1C(=O)CSC1c1ccccc1O (centres undefined)
- Time [34]: 15.62 s
- Time [35]: 209.3 s
- Time [36]: 3.14 s
- Activity [4]: Active
- Time [37]: 4.33 s

Compound: Nc1ccc(-c2nnc(CSc3nc4ccccc4[nH]3)o2)cc1
- Activity [1]: 106.5 mg/dL
- Activity [2]: 335.5 mg/dL
- Activity [3]: 80.85 mg/dL
- Activity [5]: 155.5 mg/dL
